Laboratory results from ChEMBL document CHEMBL4831487, “Fragment-based drug design targeting syntenin PDZ2 domain involved in exosomal release and tumour spread” (Eur J Med Chem, 2021).
The source made the active and inactive calls. The rule behind the calls is not given here.

Columns and labels:
[1] = target: Syntenin-1/Syndecan-2 (Homo sapiens) (UniProt O00560+P34741); assay: Inhibition of recombinant human full-length GST-tagged syntenin-1/Syndecan-2 complex interaction expressed in Escherichia coli ER2566 at 400 uM measured after 16 hrs by HTRF assay
Method in brief: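 GST-syntenin-1 full length expressed in E. coli ER2566 (0.4 mM IPTG, overnight at 30 °C), purified on GSTrap; HTRF binding to syndecan-2. Compounds at 400 μM, single well, plates spun then incubated 16 h at 4°C. Excitation 337 nm, emission 665/620 ratio; % inhibition from DMSO-only max and no-protein min signals.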

[2] = tested on: MCF7; assay: Down regulation of flotillin-1 level in human MCF7 cells at 100 uM measured after 16 hrs by Western blot analysis; format: functional, cell-based
Method in brief: (§1)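 MCF-7 cells (DMEM-F12, 10% FCS, 37°C, 5% CO2) treated at 100 μM or DMSO 0.2% vehicle for 16 h in medium with 10% exosome-depleted FCS. Exosomes isolated from medium by sequential centrifugation at 4 °C (500 g, 10,000 g, 100,000 g pellet, PBS wash); loading normalized to parent cell number. SDS-PAGE western blot; mean signal relative to vehicle, N independent experiments, one-way ANOVA with Tukey posttest.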

[3] = target: T1, Syntenin-1/Syndecan-2 (Homo sapiens, UniProt O00560); assay: Inhibition of recombinant human full-length GST-tagged syntenin-1/Syndecan-2 complex interaction expressed in Escherichia coli ER2566 in presence of NP40 detergent measured after 16 hrs by HTRF assay
Method in brief: (§2)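 HTRF assay of E. coli ER2566-expressed GST-syntenin-1 full length binding to syndecan-2; serial DMSO dilutions of compound in triplicate, 16 h at 4°C after spin. 665/620 nm ratio (excitation 337 nm) converted to % inhibition versus DMSO-only and no-protein controls to derive IC50; for line 4, buffer contained 0.01% NP40.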

[4] = target: T1, Syntenin-1/Syndecan-2; assay: Inhibition of recombinant human full-length GST-tagged syntenin-1/Syndecan-2 complex interaction expressed in Escherichia coli ER2566 measured after 16 hrs by HTRF assay; method in brief: as §2
[5] = tested on: MCF7; assay: Down regulation of syntenin-1 level in human MCF7 cells at 100 uM measured after 16 hrs by Western blot analysis; format: functional, cell-based; method in brief: as §1

T1 sequence (O00560 whole entry): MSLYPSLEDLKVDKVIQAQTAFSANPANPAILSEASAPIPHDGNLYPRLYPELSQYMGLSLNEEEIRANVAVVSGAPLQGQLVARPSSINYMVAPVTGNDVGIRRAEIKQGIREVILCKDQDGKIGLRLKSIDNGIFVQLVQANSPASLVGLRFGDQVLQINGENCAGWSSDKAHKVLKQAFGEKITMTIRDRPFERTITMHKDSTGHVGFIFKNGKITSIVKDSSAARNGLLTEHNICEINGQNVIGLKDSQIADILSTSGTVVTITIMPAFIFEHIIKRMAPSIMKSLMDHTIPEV
T1 sequence (P34741 whole entry, further chain): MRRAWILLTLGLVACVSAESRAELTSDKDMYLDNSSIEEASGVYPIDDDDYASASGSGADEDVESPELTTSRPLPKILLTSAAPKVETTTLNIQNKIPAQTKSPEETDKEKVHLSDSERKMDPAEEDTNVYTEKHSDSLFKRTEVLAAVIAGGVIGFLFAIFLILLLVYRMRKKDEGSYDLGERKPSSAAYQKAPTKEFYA

| Compound | inhibition [1] | IC50 [4] | also measured |
| --- | --- | --- | --- |
| C[C@H](NC(=O)CCOc1ccc(Cl)cc1)C(=O)O | 6% | – | – |
| CC(C)[C@H](NC(=O)CCSc1ccc(Cl)cc1)C(=O)O | 94% | 33 µM | Activity [2]: inactive; IC50 [3]: 45 µM; Activity [5]: Active |
| CC(=O)Nc1ccc(-c2ccc(SCCC(=O)N[C@H](C(=O)O)C(C)C)cc2)cn1 | – | 177 µM | – |
| CC(C)[C@H](NC(=O)CCSc1ccc(-c2ccc(S(=O)(=O)N3CCCCC3)cc2)cc1)C(=O)O | – | > 200 µM | – |
| COCCOc1ccc(-c2ccc(SCCC(=O)N[C@H](C(=O)O)C(C)C)cc2)cn1 | – | 112 µM | – |
| O=C(CCOc1ccc(Cl)cc1)N[C@@H](Cc1ccccc1)C(=O)O | 1% | – | – |
| C[C@H](NC(=O)CCSc1ccccc1)C(=O)O | 19% | – | – |
| C[C@H](NC(=O)COc1ccccc1)C(=O)O | 0% | – | – |
| O=C(CCSc1ccccc1)N[C@@H](Cc1ccccc1)C(=O)O | 0% | – | – |
| CC(C)[C@H](NC(=O)CCSc1ccc(-c2cccc(O)c2)cc1)C(=O)O | – | > 200 µM | – |
| CC(C)[C@H](NC(=O)CCSc1ccc(-c2ccc(CNC(=O)OC(C)(C)C)cc2)cc1)C(=O)O | – | 69 µM | – |
| C[C@H](NC(=O)COc1ccc(Cl)cc1)C(=O)O | 0% | – | – |
| C[C@H](NC(=O)CCOc1ccccc1)C(=O)O | 11% | – | – |
| CC(C)[C@H](NC(=O)CCCc1ccccc1)C(=O)O | 9% | – | – |
| O=C(CCSc1ccc(Cl)cc1)N[C@@H](Cc1ccccc1)C(=O)O | 0% | – | – |
| CC(C)[C@H](NC(=O)CCSc1ccc(-c2cccc(S(N)(=O)=O)c2)cc1)C(=O)O | – | 78 µM | – |

| Compound | inhibition [1] | IC50 [4] | also measured |
| --- | --- | --- | --- |
| CC(C)[C@H](NC(=O)CCSc1ccccc1)C(=O)O | 76% | – | – |
| CC(C)[C@H](NC(=O)CCSc1ccc(Br)cc1)C(=O)O | – | 47 µM | Activity [2]: inactive; IC50 [3]: 51 µM; Activity [5]: Active |
| CC(C)[C@H](NC(=O)COc1ccccc1)C(=O)O | 7% | – | – |
| O=C(CCOc1ccccc1)N[C@@H](Cc1ccccc1)C(=O)O | 0% | – | – |
| CC(C)[C@H](NC(=O)COc1ccc(Cl)cc1)C(=O)O | 16% | – | – |
| CC(C)[C@H](NC(=O)CSc1ccccc1)C(=O)O | 20% | – | – |
| CC(C)[C@H](NC(=O)CSc1ccc(Cl)cc1)C(=O)O | 56% | – | IC50 [3]: 864 µM |
| CC(C)[C@H](NC(=O)CCSc1ccc(-c2ccc(CCC(=O)O)cc2)cc1)C(=O)O | – | > 200 µM | – |
| CC(C)[C@H](NC(=O)CCSc1ccc(-c2cccc(CO)c2)cc1)C(=O)O | – | 96 µM | – |
| C[C@H](NC(=O)CCSc1ccc(Cl)cc1)C(=O)O | 56% | – | – |
| CC(C)[C@H](NC(=O)CCOc1ccccc1)C(=O)O | 0% | – | – |
| C[C@H](NC(=O)CSc1ccc(Cl)cc1)C(=O)O | 25% | – | – |
| CC(C)[C@H](NC(=O)CCSc1ccc(-c2ccc(OS(C)(=O)=O)cc2)cc1)C(=O)O | – | 7.4 µM | IC50 [3]: 204 µM |
| C[C@H](NC(=O)CSc1ccccc1)C(=O)O | 0% | – | – |
| CC(C)[C@H](NC(=O)CCOc1ccc(Cl)cc1)C(=O)O | 31% | – | – |
